LMPTP block: LMPTP (human) inhibition; P24666; 0.22% of 360,000 active; inhibition, % at 20 µM; recombinant LMPTP-A, OMFP fluorogenic substrate, fluorescence intensity;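 active means compounds that cut the enzyme signal by at least half of the control window in the single-dose screen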;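 further: plate controls were DMSO wells with enzyme plus substrate for no effect and substrate without enzyme for full effect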
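material = LMPTP-A | quantity = 0.625 nM enzyme | reagent = OMFP substrate, 400 µM final | buffer or medium = Bis-Tris pH 6.0, DTT, detergent | detection = endpoint fluorescence intensity from OMFP dephosphorylation | dosing = single 20 µM dose | read-out basis = % inhibition relative to no-enzyme and uninhibited control wells | control set = no-enzyme and uninhibited controls | timing = 50 min at room temperature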
DNMT1 block: blocks human DNA methyltransferase DNMT1; DNMT1 molecular beacon, Hinp1I cleavage, fluorescence; inhibition (reported as % activation of signal), % at 10 µM; 0.83% of 360,000 active; in the data active means inhibition above about 50%
NadD inh: NadD (S. aureus) enzyme inhibition. inhibition, % at 20 µM. AID 602399. purified NadD enzyme, colorimetric absorbance read-out. 0.78% of 360,000 active; in the data active means inhibition above about 26%
Scp1 inh: blocks human Scp-1 phosphatase activity; Q9GZU7; Recombinant Scp1, phosphopeptide, malachite green phosphate absorbance; inhibition, % at 20 µM; 0.88% of 340,000 active; AID 493091;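 active means inhibition above about 50% at 20 µM, limit read from the data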;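 further: plate controls were DMSO wells with enzyme for no effect and wells lacking enzyme for full effect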
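Test system: SCP-1 catalytic domain; Buffer or medium: Acidic Tris acetate buffer with magnesium and detergent; Also added: Phosphorylated 17-residue peptide substrate; Compound: single 20 µM dose, 1% DMSO; Schedule: enzyme reaction 45 min at room temperature, colour 5 min, stabilisation 30 min; Signal: Phosphate-binding colour reagent, absorbance read at 630 nm.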
SUMO1 PPI mod: alters human SUMO1 binding to SIM partners; P63165; SUMO1 binding to a labelled peptide, TR-FRET, 1 h; inhibition, % at 20 µM; 0.33% of 360,000 active; in the data active means inhibition above about 37%
Target sequence (P63165 whole entry, looked up): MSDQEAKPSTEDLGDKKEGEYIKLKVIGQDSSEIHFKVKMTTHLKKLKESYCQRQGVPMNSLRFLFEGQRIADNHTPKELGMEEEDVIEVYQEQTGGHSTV
STEP inh: STEP (human) phosphatase inhibition. 0.25% of 360,000 active. inhibition, % at 20 µM. AID 588621. recombinant STEP, OMFP fluorogenic substrate, fluorescence. P54829;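 active means inhibition at 20 µM, scaled per plate between control wells, above about 37%, limit read from the data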;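 further: 0% = DMSO with enzyme and substrate and 100% = substrate only without enzyme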
Target sequence (P54829 whole entry, looked up): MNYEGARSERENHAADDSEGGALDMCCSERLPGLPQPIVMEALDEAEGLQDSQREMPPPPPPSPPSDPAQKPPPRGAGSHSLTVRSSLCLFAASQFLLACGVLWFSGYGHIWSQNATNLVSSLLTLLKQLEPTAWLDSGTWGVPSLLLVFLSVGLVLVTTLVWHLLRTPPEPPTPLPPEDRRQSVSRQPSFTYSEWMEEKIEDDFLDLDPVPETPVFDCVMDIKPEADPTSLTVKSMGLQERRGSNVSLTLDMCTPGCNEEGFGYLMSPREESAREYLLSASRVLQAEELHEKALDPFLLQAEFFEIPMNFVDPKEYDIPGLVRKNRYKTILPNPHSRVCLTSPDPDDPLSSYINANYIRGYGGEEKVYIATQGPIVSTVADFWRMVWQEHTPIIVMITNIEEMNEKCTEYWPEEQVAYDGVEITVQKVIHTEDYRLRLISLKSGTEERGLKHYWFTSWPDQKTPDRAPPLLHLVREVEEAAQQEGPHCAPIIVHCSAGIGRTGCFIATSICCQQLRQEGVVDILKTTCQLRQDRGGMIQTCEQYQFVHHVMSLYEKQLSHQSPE
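Material: STEP (striatal-enriched tyrosine phosphatase) enzyme, cell-free | Medium: 50 mM Bis-Tris pH 6.0 with 2.5 mM DTT and 0.005% Tween 20 | Read-out: Percent inhibition scaled to no-enzyme and uninhibited-enzyme controls, plate-pattern corrected | Signal: Fluorescence read at 480 nm ex / 540 nm em | Times: 20 min reaction, room temperature, in the dark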
Scp-1 conf: Scp-1 (human) inhibition, single-dose confirmed; shares compounds with Scp1 inh; recombinant SCP-1 catalytic domain, phosphate release, malachite green absorbance; inhibition, % at 20 µM; 61% of 2,500 active;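 further: plate controls were DMSO with enzyme for no effect and buffer wells lacking enzyme for full effect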
MG interference: interferes with malachite green readout, flagging false Scp-1 hits; shares compounds with Scp1 inh; Colorimetric interference counterscreen, malachite green absorbance 630 nm; apparent inhibition (interference), % at 20 µM; 2,500 tested, under 10 active; AID 540313;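 further: compounds added after enzyme reaction finished so only phosphate colour detection is probed; plate controls were DMSO wells with completed Scp-1 reaction for no effect and substrate wells lacking enzyme for full effect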
Scp-1 Tm shift: Scp-1 (human) binding by thermal shift | shares compounds with Scp1 inh | Recombinant SCP1, Sypro Orange thermal shift Tm | thermal shift relative to vanadate control, % at 40 µM | 25% of 1,500 active | AID 540329;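 active means substances whose mean melting-temperature shift, as a percentage of the reference inhibitor's shift, reaches about 5.3%, limit read from the data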;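 further: 0% = Tm of DMSO wells and 100% = Tm with sodium orthovanadate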
* hit, by the source's call; / = no result given; ! = not active in a repeat. Compounds with a hit are over-represented: about 2.4% of the library has one in this group of screens.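 How the source made its calls, unless noted: active means inhibition of at least 30% at 20 µM; inactive means the rest.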

SMILES | LMPTP block | DNMT1 block | NadD inh | Scp1 inh | SUMO1 PPI mod | STEP inh | others
O=c1[nH]c2ccccc2n1C1CCN(C(c2nnnn2Cc2ccccc2)C2CC2)CC1 (configuration not stated) | 2 | -12 | -4 | / | 13 | 1
O=C1NC(=O)N(Cc2ccccc2)C(=O)/C1=C\C=C\c1ccco1 | 3 | 45 | 2 | -1 | 15 | 4
CC/C(CC(c1ccccc1)c1c(O)c2ccccc2oc1=O)=N\NC(N)=S (configuration not stated) | 0 | 9 | -4 | 56* | -1 | 3 | Scp-1 conf=46*;MG interference=1;Scp-1 Tm shift=2
C[C@]12CCC3[C@@H](CC[C@@H]4C[C@H](O)CC[C@]34C)[C@@H]1CCC2=O (some centres not stated) | -1 | 4 | -3 | -3 | 3 | 3
C[N+]1(C)CCc2cc3c(cc2[C@H]1[C@@H]1OC(=O)c2c1ccc1c2OCO1)OCO3 | -1 | -1 | 15 | 99*! | 3 | 2 | Scp-1 conf=82*;MG interference=-15;Scp-1 Tm shift=-24
COC(=O)C1=C(c2ccc(OCc3ccccc3)cc2)C[C@@H]2CC[C@H]1N2C(=O)NCc1ccc([N+](=O)[O-])cc1 | 9 | -15 | -5 | 68* | 5 | 6 | Scp-1 conf=-32;MG interference=-28
CN(C)c1ccc(CCN2CCOCC2)cc1 | 0 | 1 | 2 | -3 | 3 | -1
O=C(O)CC1OCC=C2CN3CCC45C6=CC(=O)C(=O)C([N+](=O)[O-])=C6NC4C1C2CC35 (configuration not stated) | 15 | 58* | 22 | 21 | 30 | 18
Clc1ccc(C2NCCc3[nH]cnc32)cc1 (configuration not stated) | -2 | -4 | -10 | -11 | 41* | 2
C=Cn1ccnc1P(=S)(c1nccn1C=C)C1CCCCC1 | -1 | -1 | 1 | 1 | 1 | -2
c1ccc(C(c2ccccc2)c2ccncc2)cc1 | 0 | 0 | -1 | 0 | 5 | -3
Cn1cc(NC(=O)CCl)cn1 | -1 | 1 | -4 | -2 | 27 | -3
CC[N+](C)(CC)CCCOC(=O)C(O)(c1ccccc1)C1CCCCC1 (configuration not stated) | -2 | 6 | 18 | 102* | 3 | -2 | Scp-1 conf=79*;MG interference=-19;Scp-1 Tm shift=-5
N#Cc1ccc(NC(=O)CN2C(=O)NC3(CCCCCCC3)C2=O)cc1Cl | -1 | -11 | -2 | -7 | 3 | -3
CCOC(=O)c1c(NS(=O)(=O)c2ccccc2)n(CCCOC)c2nc3ccccc3nc12 | 11 | 38 | 9 | 3 | 43* | 0
C[N+]12CCC(CC1)C(=C(c1ccccc1)c1ccccc1)C2 | 0 | 5 | 11 | 94* | -3 | -3 | Scp-1 conf=78*;MG interference=-20;Scp-1 Tm shift=-17
CCCCOc1ccc(C(C)=O)cc1Cc1c(O)[nH]c(=S)[nH]c1=O | -2 | -5 | 2 | 1 | 2 | -2
Cc1nc2cc(OC(=O)N(C)Cc3cccc(-c4ccncc4)c3)ccc2s1 | 0 | / | -5 | / | 5 | /
Cc1ccc(N2C(=O)NC(=O)/C(=C/c3ccc(-c4ccc(C(=O)O)c(Cl)c4)o3)C2=O)cc1 | 0 | 41 | 42* | 58* | 14 | 4 | Scp-1 conf=55*;MG interference=-18;Scp-1 Tm shift=-7
Cc1ccsc1/C=C1\C(=O)NC(=S)N(C)C1=O | -1 | 4 | 6 | 6 | 7 | 1
O=C1CC[C@@]2(O)[C@H]3Cc4ccc(O)c5c4[C@@]2(CCN3CC2CC2)[C@H]1O5 | -1 | 4 | -9 | -6 | -3 | -3
O=C1CCC2(O)C3Cc4ccc(O)c5c4C2(CCN3Cc2ccoc2)C1O5 (configuration not stated) | -1 | 24 | -2 | / | 7 | -1
Cc1ccc(C2=NCC(=O)Nc3ccc(Br)cc32)cc1 | 0 | 1 | 1 | -4 | 7 | 1
CCOc1cc(CNCCc2c[nH]c3ccccc23)cc(Cl)c1OC | -2 | -1 | -11 | 2 | -3 | -1
COc1ccc(Cc2c(O)[nH]c(=S)[nH]c2=O)cc1 | -1 | 0 | -5 | 53* | 4 | -5 | Scp-1 conf=-3;MG interference=0
SMILES | LMPTP block | DNMT1 block | NadD inh | Scp1 inh | SUMO1 PPI mod | STEP inh | others
Cc1ccc(OCCOc2cccc(C=C3C(=O)NC(=O)NC3=O)c2)c(C)c1 | 2 | 52* | 2 | -2 | 8 | 2
COC(=O)C1=C(c2cccc(OCc3ccccc3)c2)C[C@@H]2CC[C@H]1N2C(=O)NCc1ccc([N+](=O)[O-])cc1 | 7 | -11 | -4 | -24 | -3 | 2
COc1ccc(CN2CCNCC2)c(OC)c1OC | -4 | 1 | -4 | 99*! | -2 | -3 | Scp-1 conf=95*;MG interference=-10;Scp-1 Tm shift=-14
NC(=O)c1ccc(N=Cc2c(O)n(Cc3ccco3)c(=O)[nH]c2=O)cc1 | 34 | 62* | 20 | 87* | 99* | 32 | Scp-1 conf=67*;MG interference=-11;Scp-1 Tm shift=-10
CNCC(O)c1cc(OCc2ccccc2)c(OCc2ccccc2)cc1F (configuration not stated) | 0 | -4 | -7 | -8 | -12 | 3
O=c1[nH]c(O)c(/C=C2/C=CC(c3cc(Cl)ccc3Cl)=N2)c(=O)[nH]1 | 46 | 17 | 64* | -7 | 57* | 0 | Scp-1 conf=25;MG interference=-20
COCCCn1c(N)c(C(=O)OCCOC)c2nc3ccccc3nc21 | 2 | 27 | -4 | -9 | 34 | 1
CC[N+]12CCC(CC1)C(=C(c1ccccc1)c1ccccc1)C2 | -2 | 4 | 0 | 9 | 1 | -2
CN1C(=O)/C(=C/C=C/c2ccco2)C(=O)NC1=S | 12 | 94* | 4 | 98* | 54* | 36
CNC(=O)OCc1n(C)cc[n+]1C | -4 | 1 | 5 | 55* | 4 | -3 | Scp-1 conf=11;MG interference=-1
COC(=O)C1=C(c2ccc(C(C)=O)cc2)C[C@@H]2CC[C@H]1N2C(=O)NCCCOC(C)C | 0 | 3 | 0 | -2 | 4 | 1
N#CC1=C(N)Oc2c(c(=O)oc3ccccc23)C1c1cccnc1 (configuration not stated) | 0 | 1 | 1 | -2 | -2 | -3
Cc1c(P(=S)(c2ccccc2)c2ccccc2)[n+]2ccccc2n1C | 7 | -140 | 19 | 68* | -59 | -2 | Scp-1 conf=-11;MG interference=-15
